We go through 1 molecule from ChEMBL document CHEMBL4049387, “Combination of l-Carnitine with Lipophilic Linkage-Donating Gemcitabine Derivatives as Intestinal Novel Organic Cation Transporter 2-Targeting Oral Prodrugs” (J Med Chem, 2017).

The IC50 is the concentration needed to halve the response being measured. One may read the AUC as concentration integrated over time. A lower AUC goes with low exposure.

Data set [1] is described as follows: Half life in rat plasma at 5 uM by HPLC method. It counts as ADME, cell-free. In outline:
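Compound at 5 µM final in rat plasma, 20% rat hepatic homogenate or 20% rat intestinal homogenate at 37 °C for 24 h. Homogenates made by homogenizing 0.3 g saline-washed tissue in 1 mL saline, spun 13,000 rpm 4 °C 5 min. Sampled at intervals, analysed by HPLC. t1/2 = 0.693/k.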

The next data set has as its system Caco-2. As to the kind of experiment: Cytotoxicity against human Caco2 cells assessed as decrease in cell viability after 48 hrs by MTT assay. The data set is classed as functional, cell-based. Conditions: Caco-2, 48 h; call rule not given here. Put shortly: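 BxPC-3 and Caco-2 cells exposed to compounds for 48 h. Viability read by MTT assay kit. IC50 calculated from dose-response.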
A general note: Formazan colour is commonly taken as a measure of viable cells.

A further data set concerns Rattus norvegicus. As to the kind of experiment: AUC (0 to 24 hrs) in Wistar rat at 50 mg/kg, po administered as single dose by UPLC-MS/MS method. It counts as ADME, organism-based. On the set-up: dose 50 mg/kg, time < 24 hr, route oral. The conditions noted are these: in vivo. Put shortly:
(§1)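 Wistar rats, six per group, single oral dose equivalent to 50 mg/kg gemcitabine; separate group given gemcitabine iv at 7.5 mg/kg. Oral sampling at 5, 10, 15, 30 min and 1, 2, 4, 6, 8, 12, 24 h; iv at 15, 30 min and 2, 4, 8, 12, 24 h. Blood into THU-pretreated heparinized tubes, centrifuged 3000 × g 15 min, plasma at -80 °C. Prodrug and gemcitabine quantified by UPLC-MS/MS. F = AUCpo×Div/AUCiv/Dpo×100%.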

Data set [2] is described as follows: Terminal half-life in Wistar rat at 50 mg/kg, po administered as single dose by UPLC-MS/MS method. The data set is classed as ADME, organism-based. The conditions noted are these: in vivo, read-out: beta t1/2 (converted). Put shortly: as §1
Another data set has as its system Lung. As to the kind of experiment: Drug uptake in mouse lung at 102 mg/kg, po administered as single dose at 0.5 hrs post dose. Conditions: in vivo. The data set is classed as ADME, organism-based. In outline: (§2)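 Mice, three per time point, single oral dose of 102 mg/kg (equivalent to 50 mg/kg gemcitabine). Heart, liver, spleen, lung, kidney and brain collected at 0.16, 0.5 and 2 h, rinsed in saline. 0.3 g tissue homogenized 1 min in 1 mL saline, spun 13,000 rpm 4 °C 5 min. Gemcitabine measured in supernatant.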

For another data set, the system named is Heart. As to the kind of experiment: Drug uptake in mouse heart at 102 mg/kg, po administered as single dose at 2 hrs post dose. The data set is classed as ADME, organism-based. The conditions noted are these: in vivo. Put shortly: as §2
The subject of another data set is Spleen. As to the kind of experiment: Drug uptake in mouse spleen at 102 mg/kg, po administered as single dose at 2 hrs post dose. The data set is classed as ADME, organism-based. Conditions: in vivo. Put shortly:
as §2

The next data set relates to Mus musculus. As to the kind of experiment: Toxicity in Kunming mouse assessed as fibrosis in kidney at 102 mg/kg, po administered once daily for 14 days by hematoxylin/eosin staining based optical microscopic analysis. It counts as organism-based. The conditions noted are these: in vivo, 336 h. In outline:
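Kunming mice, four per group, dosed orally once daily for 14 days with 102 mg/kg or saline control; body weight recorded every other day. Heart, liver, spleen, lung and kidney fixed in 10% buffered formalin, paraffin-embedded, sectioned, stained with hematoxylin and eosin, and examined by optical microscopy.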

Regarding `C[N+](C)(C)CC(CC(=O)[O-])OC(=O)CCCCC(=O)Nc1ccn([C@@H]2O[C@H](CO)[C@@H](O)C2(F)F)c(=O)n1` (stereo partly drawn), the half-life at 5 µM in data set [1] was 6.2 h. Further, the half-maximal inhibitory concentration (IC50) in the data set with Caco-2 came to 40.9 µM. In addition, the AUC with Rattus norvegicus is 24300 ng·h/mL. In addition, the half-life in data set [2] was 6.8 h. The Drug uptake entry in the data set with Lung was “Active”; in the data set on Heart, “Not Active”; in the data set on Spleen it was “Not Active”. In addition, in the data set with Mus musculus, the Activity result is given as “Non-Toxic”.
